ChEMBL document CHEMBL1142436, “Design and synthesis of 4-substituted indolo[3,2-e][1,2,3]triazolo[1,5-a]pyrimidine derivatives with antitumor activity” (2008)

Tests used:
Assay type in all cases: functional
CCRF-CEM = assay: Growth inhibition of human CCRF-CEM cells after 48 hrs
Summary of the method: (§1)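 NCI ~60-line screen. Cells were grown in RPMI 1640 with 5% FBS and 2 mM L-glutamine and plated at 5000–40000 cells/well. After a 24 h preincubation, five drug concentrations from DMSO stocks were added for 48 h at 37 °C. Cells were TCA-fixed, stained with SRB and read at 515 nm. GI50 was taken from time-zero and control absorbances and reported as pGI50.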

HL-60 = assay: Growth inhibition of human HL60 cells after 48 hrs; conditions: HL-60, 48 h; summary of the method: as §1
K562 = assay: Growth inhibition of human K562 cells after 48 hrs; conditions: K562, 48 h; summary of the method: as §1
MOLT-4 = assay: Growth inhibition of human MOLT4 cells after 48 hrs; conditions: MOLT-4, 48 h; summary of the method: as §1
[1] = Growth inhibition of human HS578T cells after 48 hrs; conditions: Hs-578T; summary of the method: as §1
MDA-MB-435 = assay: Growth inhibition of human MDA-MB435 cells after 48 hrs; conditions: MDA-MB-435, 48 h; summary of the method: as §1
BT-549 = assay: Growth inhibition of human BT549 cells after 48 hrs; conditions: BT-549, 48 h; summary of the method: as §1
T47D = assay: Growth inhibition of human T47D cells after 48 hrs
Summary of the method: (§2)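 NCI 60-line screen: cells in RPMI 1640 with 5% FBS and 2 mM L-glutamine, plated at 5000–40000 cells/well, grown 24 h (37 °C, 5% CO₂), then exposed to five 10-fold or ½-log dilutions (DMSO stock) for 48 h. Fixed with TCA (final 10% for adherent cells, 16% for suspension cells), then SRB stained with absorbance at 515 nm. GI50 from percentage growth relative to time-zero and control wells.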

RPMI-8226 = assay: Growth inhibition of human RPMI8226 cells after 48 hrs; conditions: RPMI-8226, 48 h; summary of the method: as §1
SR = assay: Growth inhibition of human SR cells after 48 hrs; summary of the method: as §2
A549 = assay: Growth inhibition of human A549 cells after 48 hrs; conditions: A549, 48 h; summary of the method: as §1
EKVX = assay: Growth inhibition of human EKVX cells after 48 hrs; summary of the method: as §1
HOP-62 = assay: Growth inhibition of human HOP62 cells after 48 hrs; conditions: HOP-62, 48 h; summary of the method: as §1
HOP-92 = assay: Growth inhibition of human HOP92 cells after 48 hrs; conditions: HOP-92, 48 h; summary of the method: as §1
NCI-H226 = assay: Growth inhibition of human NCI-H226 cells after 48 hrs; conditions: NCI-H226, 48 h; summary of the method: as §1
NCI-H23 = assay: Growth inhibition of human NCI-H23 cells after 48 hrs; conditions: Homo sapiens, NCI-H23, 48 h; summary of the method: as §1
NCI-H322M = assay: Growth inhibition of human NCI-H322M cells after 48 hrs; summary of the method: as §1
NCI-H460 [2] = assay: Growth inhibition of human NCI-H460 cells after 48 hrs; conditions: NCI-H460, 48 h; summary of the method: as §1
NCI-H522 = assay: Growth inhibition of human NCI-H522 cells after 48 hrs; conditions: NCI-H522, 48 h; summary of the method: as §1
COLO 205 = assay: Growth inhibition of human COLO205 cells after 48 hrs; conditions: COLO 205, 48 h; summary of the method: as §1
HCC 2998 = assay: Growth inhibition of human HCC2998 cells after 48 hrs; conditions: HCC 2998, 48 h; summary of the method: as §1
HCT-116 = assay: Growth inhibition of human HCT116 cells after 48 hrs; conditions: HCT-116, 48 h; summary of the method: as §1
HCT-15 = assay: Growth inhibition of human HCT15 cells after 48 hrs; conditions: HCT-15, 48 h; summary of the method: as §1
HT-29 = assay: Growth inhibition of human HT29 cells after 48 hrs; conditions: HT-29, 48 h; summary of the method: as §1
KM12 = assay: Growth inhibition of human KM12 cells after 48 hrs; conditions: KM12, 48 h; summary of the method: as §1
SW-620 = assay: Growth inhibition of human SW620 cells after 48 hrs; conditions: SW-620, 48 h; summary of the method: as §2
SF-268 [3] = assay: Growth inhibition of human SF268 cells after 48 hrs; conditions: SF-268, 48 h; summary of the method: as §1
SF-295 = assay: Growth inhibition of human SF295 cells after 48 hrs; conditions: SF-295, 48 h; summary of the method: as §1
SF-539 = assay: Growth inhibition of human SF539 cells after 48 hrs; conditions: SF-539, 48 h; summary of the method: as §1
SNB-19 = assay: Growth inhibition of human SNB19 cells after 48 hrs; conditions: SNB-19, 48 h; summary of the method: as §2
SNB-75 = assay: Growth inhibition of human SNB75 cells after 48 hrs; conditions: SNB-75, 48 h; summary of the method: as §2
U-251 = assay: Growth inhibition of human U251 cells after 48 hrs; conditions: U-251, 48 h; summary of the method: as §2
LOX IMVI = assay: Growth inhibition of human LOXIMVI cells after 48 hrs; summary of the method: as §1
Malme-3M = assay: Growth inhibition of human MALME3M cells after 48 hrs; summary of the method: as §1
M14 = assay: Growth inhibition of human M14 cells after 48 hrs; conditions: M14, 48 h; summary of the method: as §1
SK-MEL-2 = assay: Growth inhibition of human SK-MEL2 cells after 48 hrs; conditions: SK-MEL-2, 48 h; summary of the method: as §1
SK-MEL-28 = assay: Growth inhibition of human SK-MEL28 cells after 48 hrs; conditions: SK-MEL-28, 48 h; summary of the method: as §1
SK-MEL-5 = assay: Growth inhibition of human SK-MEL5 cells after 48 hrs; conditions: SK-MEL-5, 48 h; summary of the method: as §1
UACC-257 = assay: Growth inhibition of human UACC257 cells after 48 hrs; conditions: UACC-257, 48 h; summary of the method: as §2
UACC-62 = assay: Growth inhibition of human UACC62 cells after 48 hrs; conditions: UACC-62, 48 h; summary of the method: as §2
IGROV-1 = assay: Growth inhibition of human IGROV1 cells after 48 hrs; conditions: IGROV-1, 48 h; summary of the method: as §1
OVCAR-3 = assay: Growth inhibition of human OVCAR-3 cells after 48 hrs; conditions: OVCAR-3, 48 h; summary of the method: as §1
OVCAR-4 = assay: Growth inhibition of human OVCAR4 cells after 48 hrs; conditions: OVCAR-4, 48 h; summary of the method: as §1
OVCAR-5 = assay: Growth inhibition of human OVCAR5 cells after 48 hrs; conditions: OVCAR-5, 48 h; summary of the method: as §1
OVCAR-8 = assay: Growth inhibition of human OVCAR8 cells after 48 hrs; conditions: OVCAR-8, 48 h; summary of the method: as §1
SK-OV-3 = assay: Growth inhibition of human SKOV3 cells after 48 hrs; conditions: SK-OV-3, 48 h; summary of the method: as §2
786-0 = assay: Growth inhibition of human 786-0 cells after 48 hrs; conditions: 786-0, 48 h; summary of the method: as §1
A498 = assay: Growth inhibition of human A498 cells after 48 hrs; conditions: A498, 48 h; summary of the method: as §1
ACHN = assay: Growth inhibition of human ACHN cells after 48 hrs; summary of the method: as §1
CAKI-1 = assay: Growth inhibition of human CAKI1 cells after 48 hrs; conditions: CAKI-1, 48 h; summary of the method: as §1
RXF 393 = assay: Growth inhibition of human RXF393 cells after 48 hrs; conditions: RXF 393, 48 h; summary of the method: as §1
SN12C = assay: Growth inhibition of human SN12C cells after 48 hrs; summary of the method: as §2
TK-10 = assay: Growth inhibition of human TK10 cells after 48 hrs; conditions: TK-10, 48 h; summary of the method: as §2
UO-31 = assay: Growth inhibition of human UO31 cells after 48 hrs; conditions: UO-31, 48 h; summary of the method: as §2
PC-3 = assay: Growth inhibition of human PC3 cells after 48 hrs; conditions: PC-3, 48 h; summary of the method: as §1
DU-145 = assay: Growth inhibition of human DU145 cells after 48 hrs; conditions: DU-145, 48 h; summary of the method: as §1
MCF7 [4] = assay: Growth inhibition of human MCF7 cells after 48 hrs; conditions: MCF7, 48 h; summary of the method: as §1
NCI/ADR-RES = assay: Growth inhibition of human NCI/ADR-RES cells after 48 hrs; summary of the method: as §1
MDA-MB-231 = assay: Growth inhibition of human MDA-MB-231 cells after 48 hrs; conditions: MDA-MB-231, 48 h; summary of the method: as §1
MCF7 [5] = assay: Antitumor activity against human MCF7 cells at 0.1 mM after 48 hrs
Summary of the method: (§3)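 Prescreen run under the NCI Developmental Therapeutic Program. Agents were tested at a single concentration of 10^-4 M against a three-line panel (MCF7, NCI-H460, SF-268).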

NCI-H460 [6] = assay: Antitumor activity against human NCI-H460 cells at 0.1 mM after 48 hrs; summary of the method: as §3
SF-268 [7] = assay: Antitumor activity against human SF268 cells at 0.1 mM after 48 hrs; summary of the method: as §3

## COC(=O)C(Cc1c[nH]cn1)NC(=O)CNC(=O)CCCn1c(=O)c2c3ccccc3n(C)c2n2nnc(-c3ccccc3)c12 (stereo not given)
CCRF-CEM
  GI50: > 100 µM
HL-60
  GI50: > 100 µM
K562
  GI50: > 100 µM
MOLT-4
  GI50: > 100 µM
[1]
  GI50: > 100 µM
MDA-MB-435
  GI50: > 100 µM
BT-549
  GI50: > 100 µM
T47D
  GI50: > 100 µM
RPMI-8226
  GI50: > 100 µM
SR
  GI50: > 100 µM
A549
  GI50: > 100 µM
EKVX
  GI50: > 100 µM
HOP-62
  GI50: > 100 µM
HOP-92
  GI50: > 100 µM
NCI-H226
  GI50: > 100 µM
NCI-H23
  GI50: > 100 µM
NCI-H322M
  GI50: > 100 µM
NCI-H460 [2]
  GI50: > 100 µM
NCI-H522
  GI50: > 100 µM
COLO 205
  GI50: > 100 µM
HCC 2998
  GI50: > 100 µM
HCT-116
  GI50: > 100 µM
HCT-15
  GI50: > 100 µM
HT-29
  GI50: > 100 µM
KM12
  GI50: > 100 µM
SW-620
  GI50: > 100 µM
SF-268 [3]
  GI50: > 100 µM
SF-295
  GI50: > 100 µM
SF-539
  GI50: > 100 µM
SNB-19
  GI50: > 100 µM
SNB-75
  GI50: > 100 µM
U-251
  GI50: > 100 µM
LOX IMVI
  GI50: > 100 µM
Malme-3M
  GI50: > 100 µM
M14
  GI50: > 100 µM
SK-MEL-2
  GI50: > 100 µM
SK-MEL-28
  GI50: > 100 µM
SK-MEL-5
  GI50: > 100 µM
UACC-257
  GI50: > 100 µM
UACC-62
  GI50: > 100 µM
IGROV-1
  GI50: 72.4 µM
OVCAR-3
  GI50: > 100 µM
OVCAR-4
  GI50: > 100 µM
OVCAR-5
  GI50: > 100 µM
OVCAR-8
  GI50: > 100 µM
SK-OV-3
  GI50: > 100 µM
786-0
  GI50: > 100 µM
A498
  GI50: > 100 µM
ACHN
  GI50: > 100 µM
CAKI-1
  GI50: > 100 µM
RXF 393
  GI50: > 100 µM
SN12C
  GI50: > 100 µM
TK-10
  GI50: > 100 µM
UO-31
  GI50: > 100 µM
PC-3
  GI50: 30.2 µM
DU-145
  GI50: > 100 µM
MCF7 [4]
  GI50: > 100 µM
NCI/ADR-RES
  GI50: > 100 µM
MDA-MB-231
  GI50: > 100 µM

## CCOC(=O)CCCn1c(=O)c2c3ccccc3n(C)c2n2nnc(-c3ccccc3)c12
MCF7 [5]
  Activity: 114%
NCI-H460 [6]
  Activity: 95%
SF-268 [7]
  Activity: 110%

## Cn1c2ccccc2c2c(=O)n(CCCC(=O)O)c3c(-c4ccccc4)nnn3c21
MCF7 [5]
  Activity: 80%
NCI-H460 [6]
  Activity: 95%
SF-268 [7]
  Activity: 87%
